MC4R ag barr = activates human MC4R beta-arrestin recruitment; P32245; activation, % at 8.9 µM; U2OS MC4R beta-arrestin complementation, luminescence; percent of melanotan II response, DMSO zero; 0.98% of 360,000 active;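 active = activation above a per-plate cutoff, the mean activation of sample wells on that plate plus 3 SD, cut at about 8% in these data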
Target sequence (P32245 whole entry, looked up): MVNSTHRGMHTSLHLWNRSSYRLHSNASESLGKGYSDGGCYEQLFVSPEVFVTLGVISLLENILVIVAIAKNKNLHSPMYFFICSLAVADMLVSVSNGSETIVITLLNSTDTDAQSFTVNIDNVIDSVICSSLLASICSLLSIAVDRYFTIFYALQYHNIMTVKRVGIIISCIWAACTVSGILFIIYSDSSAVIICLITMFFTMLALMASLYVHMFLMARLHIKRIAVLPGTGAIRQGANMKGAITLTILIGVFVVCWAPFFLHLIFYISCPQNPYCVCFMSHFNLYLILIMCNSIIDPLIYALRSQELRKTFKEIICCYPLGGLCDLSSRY
A1 inh = inhibitors of the anti-apoptotic protein A1, read as caspase activation; caspase activation, % (test concentration not listed); 0.066% of 330,000 active; MEF A1-2A-BIM cells, Caspase-Glo 3/7 luminescence, 3 h; percent of clofoctol response, vehicle zero; AID 2462;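 active = over half of replicate activation scores above 10%, or exactly half above 10 with the replicate mean above 10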
XBP1 UPR activ = activators of adaptive arm of unfolded protein response (XBP1). activation, % at 20 µM. 0.33% of 330,000 active. CHO-XBP1 luciferase reporter, IRE1-XBP1 UPR activation, luminescence; percent of tunicamycin response, DMSO as zero;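 active = versus positive control, 20 µM dose yields 30% or more activation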
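Signal: luciferase luminescence; Assay system: CHO-XBP1 luciferase reporter cells; Amount: one thousand reporter cells per well; Dosing: 20 µM single concentration, DMSO 1%; Benchmarks: high control tunicamycin 10 µg/mL final, low control DMSO vehicle only; Schedule: 6 h compound exposure at 37 °C, 5% CO2; Evaluation: percent activation relative to tunicamycin reference.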
MC4R antag cAMP = human MC4R antagonism in cAMP assay; P32245; MC4R-expressing cells, MTII-stimulated cAMP, LANCE TR-FRET; inhibition, % at 6.5 µM; 0.48% of 360,000 active; AID 540295;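 active = inhibition above its plate's cutoff, the mean of tested wells on that plate plus 3 SD, cut at about 29% in these data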
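Material: human MC4R-expressing U2OS cells. Probe or stimulus: Melanotan II challenge. Dosing: 6.5 µM single dose. Times: 30-min compound, 1-h challenge, 1-h detection, room temperature. Technique: TR-FRET with Eu-cAMP and labeled anti-cAMP, 671 nm. Replication: singlicate.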
CHOP UPR activ = activators of apoptotic arm of unfolded protein response (CHOP); CHO-CHOP luciferase reporter, UPR activation, luminescence; percent of tunicamycin response over DMSO baseline; activation, % at 10 µM; 0.34% of 330,000 active;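 active = at 10 µM dose, activation of 40% or more, normalized to positive control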
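measured by = luciferase luminescence | assay system = CHO-CHOP cells, stable luciferase reporter of PERK-eIF2a-CHOP signalling | amount = 500 reporter cells seeded per well | timing = 6 h compound exposure at 37 °C after overnight seeding | controls = positive tunicamycin 10 µg/mL, negative DMSO alone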
U2OS cAMP counter = U2OS forskolin cAMP inhibition counter-screen; 26% of 1,600 active; inhibition, % at 6.5 µM; shares compounds with MC4R antag cAMP; parental U2OS, LANCE TR-FRET;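 active = mean inhibition over triplicates above the low-control well mean plus 3 SD, set per campaign, cut at about 13% in these data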;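 note: signal is single emission at 671 nm which falls as cellular cAMP rises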
MC4R cAMP antag = human MC4R cAMP antagonism confirmation; shares compounds with MC4R antag cAMP; 27% of 1,600 active; MC4R-expressing cells, MTII-stimulated cAMP, TR-FRET; inhibition, % at 6.5 µM; in the data active = inhibition above about 29%
Numbers stand for hits; - = inactive; . = no result given. Sampled rows, rich in hits. Any-hit rate of the full collection: about 2%.

SMILES	MC4R ag barr	A1 inh	XBP1 UPR activ	MC4R antag cAMP	CHOP UPR activ	U2OS cAMP counter	MC4R cAMP antag
Cc1cc(C(=O)COc2cc(F)ccc2[N+](=O)[O-])c(C)n1CC1CCCO1 (centres undefined)	-	-	-	32.5	-	-	-
CCCS(=O)(=O)NC(=O)C1(C)CCCN(C(=O)c2ccccc2OC(F)(F)F)C1 (centres undefined)	-	.	.	-	.	.	.
CCOC(=O)CSc1nnc(-c2ccc(NS(=O)(=O)c3ccc(C)cc3)cc2)o1	-	-	-	38	-	-	-
COc1ccc(CC(=O)Oc2ccc(F)c(F)c2)cc1S(=O)(=O)N1CCOCC1	-	-	-	35	-	-	-
FC(F)(F)c1cnc(Oc2cccc3ccccc23)c(Cl)c1	-	-	-	29	-	-	-
COc1ccc(CN2CC(C(=O)NCCCN3CCCC(C)C3)CC2=O)cc1 (centres undefined)	-	-	-	34	-	-	-
CCCCC1SC(N)=NC1=O (centres undefined)	-	.	.	-	.	.	.
CCOC(=O)c1ccc(Nc2ncnc3c2cnn3C)cc1	-	-	-	-	-	.	.
Cc1ccccc1OCC(=O)Nc1sc(C(=O)Nc2cccc(C)c2C)c(C)c1C#N	-	-	-	105	-	-	-
Cc1cc(NC(=O)c2cc(-c3ccc(O)cc3)on2)no1	-	-	-	-	-	.	.
NS(=O)(=O)c1cccc(NC(=O)c2cccc3c(Br)cccc23)c1	-	-	-	43	-	-	-
CCN(CC(=O)Nc1ccc(NC(C)=O)cc1)C(=O)C1CC1	-	.	.	-	.	.	.
Cc1ccc(CN2CCN(CCCn3cnc4c(OCc5ccccc5)ncnc43)CC2)cc1	-	.	.	-	.	.	.
CC(=O)N1N=C(c2ccccc2)CC1c1cccs1 (centres undefined)	-	-	-	29	-	-	-
O=C(CCN1CCc2ccccc2C(c2ccccc2)C1)c1ccc2c(c1)OCCO2 (centres undefined)	-	-	-	-	-	.	.
S=c1[nH]nc(-c2ccc3ccccc3n2)n1-c1cc(Cl)cc(Cl)c1	-	-	-	32	-	-	-
C#CC(=O)N(c1cc(OC)ccc1OC)C(C(=O)NC1CCCC1)c1cccs1 (centres undefined)	15.8	-	-	33.3	-	-	-
Cc1ccc(-c2csc(C(O)c3ccc(F)c(F)c3)n2)cc1C (centres undefined)	-	.	.	-	.	.	.
Cc1csc(=O)n1CC(=O)OC(C)C(=O)Nc1ccc(N(C)C)cc1 (centres undefined)	-	.	.	-	.	.	.
Cc1cc(N2O[C@H]3C=C[C@@H]2C3)no1	-	.	-	-	-	.	.
CC(=O)NC(c1ccccc1)c1nc(-c2ccc(F)c(Cl)c2)cs1 (centres undefined)	-	.	.	-	.	.	.
Cc1nn(-c2ccccc2)c(N2CCCC2)c1/C=N/NC(=O)c1cc2ccccc2cc1O	-	-	-	-	-	.	.
COc1ccc(-c2cc(C(=O)Nc3cc(C)on3)no2)cc1OC	-	-	-	31	-	-	-
CC(C)(C)c1ccc(C(=O)Nc2sc3c(c2C(=O)O)CCC3)cc1	-	-	-	30	-	-	-
Cn1ccsc1=NC(=O)c1ccc(Cl)c([N+](=O)[O-])c1	-	-	-	35	-	-	-
SMILES	MC4R ag barr	A1 inh	XBP1 UPR activ	MC4R antag cAMP	CHOP UPR activ	U2OS cAMP counter	MC4R cAMP antag
Cc1cc2nnc(SCC(=O)N3CCCCCC3)n2c(N)n1	-	-	-	29	-	-	-
COC(=O)c1ccccc1NC(=O)N1CCN(S(C)(=O)=O)CC1	-	-	-	30.9	-	-	-
CN(C)C1CCCCC=CC(=O)NC1 (centres undefined)	-	.	.	-	.	.	.
c1ccc(-c2nnc(OCc3cccnc3)c3ccccc23)cc1	-	-	-	29	-	-	-
O=C1Nc2ccccc2Nc2ccc([N+](=O)[O-])cc21	-	-	-	-	-	.	.
COc1ccc(OCC(=O)OCC(=O)NC2CCCCC2C)cc1 (centres undefined)	-	-	-	-	-	.	.
CCN(CC)C(=O)C1=C(C)N(Cc2ccc(OC)cc2)C(=O)C(CC(=O)NC2CCCC2)C1 (centres undefined)	-	.	.	-	.	.	.
CCC(C)Sc1cc(-c2nc3ccc(C)cn3c2NCc2ccccc2)ccc1OC (centres undefined)	-	-	.	47	.	27	78
NC(Cc1ccc(C(F)(F)F)cc1)c1csc(Nc2nncc3ccccc23)n1 (centres undefined)	-	.	.	35.3	.	21.3	-
CCOC(=O)c1cnc2ccc(OCC)cc2c1N(C)Cc1ccccc1	-	-	-	30	-	-	31
Cc1noc(C)c1C(=O)N(C)C[C@@H]1OCc2ccccc2-c2c(n(C)c3ccccc23)C(=O)N([C@H](C)CO)C[C@H]1C	-	.	.	-	.	.	.
Cc1nn(CC(=O)NNC(=O)c2ccccc2F)c([N+](=O)[O-])c1Br	-	-	-	37	-	-	-
COc1ccc(Cc2noc(CN3CCN(Cc4cccc(Cl)c4)CC3)n2)cc1OC	-	-	-	34	-	17	-
COc1ccc(-c2cc(C(=O)OCC(=O)N3CCCCC3)c3ccccc3n2)cc1OC	-	-	-	37	-	-	-
CCOC(=O)CC(=O)CSc1nc2c(sc(=S)n2-c2ccccc2)c(=O)[nH]1	-	-	-	-	-	.	.
COc1cc(OC)cc(C(=O)N2CCN(Cc3ccccc3[N+](=O)[O-])CC2)c1	-	-	-	28.7	-	-	-
COc1ccc(-n2c(CN3CCC(C)CC3)nc3ccc([N+](=O)[O-])cc3c2=O)c(OC)c1	-	-	-	34	-	-	-
Cc1ccc(/C=C/C(=O)N2CCN(S(=O)(=O)c3c(C)c(C)cc(C)c3C)CC2)o1	-	-	-	-	-	.	.
CC1(C(=O)N2CCC(CO)(Cc3cccc(C(F)(F)F)c3)CC2)CC1	-	-	-	30	-	-	-
COc1cccc(-c2cc(NC=O)c3ncc(-c4ccc(OC)c(OC)c4)n3c2)c1	-	.	.	-	.	.	.
O=C1COc2ccc(S(=O)(=O)CCC(=O)N3CCN(c4cccc(Cl)c4)CC3)cc2N1	-	-	-	-	-	.	.
CCN(C(=O)CN1C(=O)NC2(CCC(C)CC2)C1=O)C1CCCCC1 (centres undefined)	-	.	.	-	.	.	.
CCOC(=O)CSc1nc2c(sc(=S)n2-c2ccc(CC)cc2)c(=O)[nH]1	-	-	-	31	-	-	-

Assay outcomes as filed in PubChem.
